Experimental data as given in ChEMBL document CHEMBL4689842, “EUbOPEN Chemogenomics Library wave 1” (2021).
Several values for one entry are separate records, joined by “and”; a condition that tells them apart may be missing. Equal entries are not always repeated.

Test system: HEK-293T
Assay: Multiplex assay against HEK293T;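 for Population Tubulin-Different-Phenotype (%): share of the cells with healthy nuclei that show this phenotype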
Format: toxicity, cell-based
Conditions: human
Summary of the method: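 At seeding, live cells were stained with Hoechst33342, BioTracker Green Microtubule Cytoskeleton Dye, MitoTracker Red and Annexin V Alexa Fluor 680. After compound addition they were imaged on a CQ1 microscope at 37°C and 5% CO2, and CellPathfinder machine-learning gating sorted them into Hoechst high-intensity objects or normal cells, with normal cells further split into healthy, pyknosed or fragmented nuclei and pyknosed cells into mitotic or apoptotic. Tubulin, mitochondrial-mass and membrane-permeability phenotypes are given as per cents of cells with healthy nuclei.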

[1] = 12 h, 1 µM, compound concentration 1 uM, replicate 1
[2] = 12 h, 1 µM, compound concentration 1 uM, replicate 2
[3] = 12 h, 10 µM, compound concentration 10 uM, replicate 1
[4] = 12 h, 10 µM, compound concentration 10 uM, replicate 2
[5] = 24 h, 1 µM, compound concentration 1 uM, replicate 1
[6] = 24 h, 1 µM, compound concentration 1 uM, replicate 2
[7] = 24 h, 10 µM, compound concentration 10 uM, replicate 1
[8] = 24 h, 10 µM, compound concentration 10 uM, replicate 2

CCC1=C[C@@H]2C[N@](C1)Cc1c([nH]c3ccccc13)[C@@](C(=O)OC)(c1cc3c(cc1OC)N(C)[C@H]1[C@@](O)(C(=O)OC)[C@H](OC(C)=O)[C@]4(CC)C=CCN5CC[C@]31[C@@H]54)C2.O=C(O)C(O)C(O)C(=O)O.O=C(O)C(O)C(O)C(=O)O [VINORELBINE TARTRATE]
Population Apoptotic (%) [1]: 25% and 14%
Population Fragmented Nuclei (%) [1]: 25% and 16%
Population Healthy Nuclei (%) [1]: 32% and 48%
Population Hoechst High Intensity Objects (%) [1]: 18% and 15%
Population Mitochondria Different-Phenotype (%) [1]: 18% and 9%
Population Mitotic Cells (%) [1]: 75% and 85%
Population Normal (%) [1]: 81% and 84%
Population Pyknosed Nuclei (%) [1]: 41% and 35%
Total Cell Count [1]: 502 and 565
Population Apoptotic (%) [2]: 17% and 8%
Population Fragmented Nuclei (%) [2]: 3% and 4%
Population Healthy Nuclei (%) [2]: 57% and 63%
Population Hoechst High Intensity Objects (%) [2]: 4% and 3%
Population Membrane Permeable-Phenotype (%) [2]: 12% and 0%
Population Mitochondria Different-Phenotype (%) [2]: 27% and 14%
Population Mitotic Cells (%) [2]: 83% and 91%
Population Normal (%) [2]: 95% and 96%
Population Pyknosed Nuclei (%) [2]: 38% and 31%
Total Cell Count [2]: 945 and 1247
Population Apoptotic (%) [3]: 31% and 19%
Population Fragmented Nuclei (%) [3]: 29% and 13%
Population Healthy Nuclei (%) [3]: 22% and 49%
Population Hoechst High Intensity Objects (%) [3]: 19% and 15%
Population Mitochondria Different-Phenotype (%) [3]: 13% and 9%
Population Mitotic Cells (%) [3]: 68% and 80%
Population Normal (%) [3]: 80% and 84%
Population Pyknosed Nuclei (%) [3]: 48% and 37%
Total Cell Count [3]: 499 and 592
Population Apoptotic (%) [4]: 13% and 7%
Population Fragmented Nuclei (%) [4]: 3%
Population Healthy Nuclei (%) [4]: 54% and 62%
Population Hoechst High Intensity Objects (%) [4]: 2%
Population Membrane Permeable-Phenotype (%) [4]: 10% and 0%
Population Mitochondria Different-Phenotype (%) [4]: 22% and 16%
Population Mitotic Cells (%) [4]: 86% and 92%
Population Normal (%) [4]: 97%
Population Pyknosed Nuclei (%) [4]: 41% and 33%
Total Cell Count [4]: 964 and 1090
Population Apoptotic (%) [5]: 13% and 28%
Population Fragmented Nuclei (%) [5]: 15% and 27%
Population Healthy Nuclei (%) [5]: 47% and 33%
Population Hoechst High Intensity Objects (%) [5]: 12% and 20%
Population Membrane Permeable-Phenotype (%) [5]: 0% and 13%
Population Mitotic Cells (%) [5]: 86% and 71%
Population Normal (%) [5]: 87% and 79%
Population Pyknosed Nuclei (%) [5]: 36% and 38%
Total Cell Count [5]: 530 and 459
Population Apoptotic (%) [6]: 14% and 8%
Population Fragmented Nuclei (%) [6]: 7% and 9%
Population Healthy Nuclei (%) [6]: 36% and 69%
Population Hoechst High Intensity Objects (%) [6]: 6% and 3%
Population Membrane Permeable-Phenotype (%) [6]: 8%
Population Mitochondria Different-Phenotype (%) [6]: 28%
Population Mitotic Cells (%) [6]: 85% and 91%
Population Normal (%) [6]: 93% and 96%
Population Pyknosed Nuclei (%) [6]: 55% and 21%
Total Cell Count [6]: 914 and 1303
Population Apoptotic (%) [7]: 20% and 38%
Population Fragmented Nuclei (%) [7]: 16% and 29%
Population Healthy Nuclei (%) [7]: 45% and 26%
Population Hoechst High Intensity Objects (%) [7]: 9% and 20%
Population Mitochondria Different-Phenotype (%) [7]: 10% and 13%
Population Mitotic Cells (%) [7]: 79% and 61%
Population Normal (%) [7]: 90% and 79%
Population Pyknosed Nuclei (%) [7]: 37% and 44%
Total Cell Count [7]: 529 and 482
Population Apoptotic (%) [8]: 11% and 5%
Population Fragmented Nuclei (%) [8]: 3% and 6%
Population Healthy Nuclei (%) [8]: 37% and 72%
Population Hoechst High Intensity Objects (%) [8]: 3% and 2%
Population Membrane Permeable-Phenotype (%) [8]: 9% and 0%
Population Mitotic Cells (%) [8]: 88% and 94%
Population Normal (%) [8]: 96% and 97%
Population Pyknosed Nuclei (%) [8]: 58% and 21%
Total Cell Count [8]: 920 and 1144

Cc1cc(C)c(-n2ccn3nc(-c4cccnc4)cc23)cc1NC(=O)c1cc(C#N)cc(S(F)(F)(F)(F)F)c1 [BAY-826]
Population Apoptotic (%) [1]: 30%
Population Fragmented Nuclei (%) [1]: 14% and 17%
Population Healthy Nuclei (%) [1]: 56% and 57%
Population Hoechst High Intensity Objects (%) [1]: 14% and 13%
Population Membrane Permeable-Phenotype (%) [1]: 36% and 23%
Population Mitochondria Different-Phenotype (%) [1]: 25% and 17%
Population Mitotic Cells (%) [1]: 69%
Population Normal (%) [1]: 85% and 86%
Population Pyknosed Nuclei (%) [1]: 28% and 24%
Population Tubulin-Different-Phenotype (%) [1]: 93% and 58%
Total Cell Count [1]: 624 and 510
Population Fragmented Nuclei (%) [2]: 4% and 6%
Population Healthy Nuclei (%) [2]: 75% and 83%
Population Hoechst High Intensity Objects (%) [2]: 3%
Population Membrane Permeable-Phenotype (%) [2]: 34% and 17%
Population Mitochondria Different-Phenotype (%) [2]: 32% and 19%
Population Mitotic Cells (%) [2]: 79% and 93%
Population Normal (%) [2]: 96%
Population Pyknosed Nuclei (%) [2]: 20% and 9%
Population Tubulin-Different-Phenotype (%) [2]: 98% and 82%
Total Cell Count [2]: 1184 and 1372
Population Apoptotic (%) [5]: 35% and 25%
Population Fragmented Nuclei (%) [5]: 12% and 11%
Population Healthy Nuclei (%) [5]: 66% and 76%
Population Hoechst High Intensity Objects (%) [5]: 12% and 7%
Population Membrane Permeable-Phenotype (%) [5]: 33% and 20%
Population Mitochondria Different-Phenotype (%) [5]: 28% and 16%
Population Mitotic Cells (%) [5]: 64% and 75%
Population Normal (%) [5]: 87% and 92%
Population Pyknosed Nuclei (%) [5]: 20% and 12%
Population Tubulin-Different-Phenotype (%) [5]: 95% and 76%
Total Cell Count [5]: 622 and 545
Population Apoptotic (%) [6]: 9% and 14%
Population Healthy Nuclei (%) [6]: 78% and 68%
Population Hoechst High Intensity Objects (%) [6]: 4%
Population Membrane Permeable-Phenotype (%) [6]: 22% and 17%
Population Mitotic Cells (%) [6]: 90% and 85%
Population Normal (%) [6]: 95%
Population Tubulin-Different-Phenotype (%) [6]: 87%
Total Cell Count [6]: 2013 and 1166
